In ChEMBL document CHEMBL3102817, “Mycoleptones A-C and polyketides from the endophyte Mycoleptodiscus indicus” (J Nat Prod, 2014) one finds IC50 and LC50 data, which are given here for eleven compounds.

By IC50 is commonly meant the point on the concentration scale where inhibition reaches its midpoint. A low value points to greater potency in that assay.

For one assay, the system named is MDA-MB-435. Kind of assay: Cytotoxicity against human MDA-MB-435 cells by colorimetric method. It is filed as functional, cell-based.
The test system of a further assay is Leishmania major. Kind of assay: Antileishmanial activity against Leishmania major by AlamarBlue assay. In kind it is functional. Conditions: read-out: LD50 (the source's name). On the technique in general: The colour change of resazurin is a common sign of viable cells or microbes.
The test system of another assay is Leishmania donovani. Kind of assay: Antileishmanial activity against Leishmania donovani by AlamarBlue assay. In kind it is functional, organism-based. Put shortly: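 Microplate Alamar Blue (MABA) growth-inhibition assay on *L. donovani*, with amphotericin B and pentamidine as reference drugs.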
Assay [1] is described as follows: Cytotoxicity against human lymphocytes by colorimetric method. In kind it is cell-based. Conditions: Lymphocyte.
In another assay the test system is SF-295. Briefly: Cytotoxicity against human SF295 cells by colorimetric method. It is filed as functional, cell-based.
Assay [2] in a line: Cytotoxicity against human HCT8 cells by colorimetric method. It is filed as functional, cell-based. To be noted: HCT-8.
Another assay concerns HL-60. Kind of assay: Cytotoxicity against human HL60 cells by colorimetric method. It is filed as functional, cell-based.
Another assay relates to PC-3. Briefly: Cytotoxicity against human PC3 cells by colorimetric method. It is filed as functional, cell-based.

As to `CC(=O)O[C@H]1C2=COC(C)=CC2=C(C=O)C(=O)[C@]1(C)OC(C)=O`, the half-maximal inhibitory concentration (IC50) in the assay on MDA-MB-435 was 26.9 µM; in the assay with Leishmania donovani it was 59.3 µM; in assay [1] it was more than 78 µM; in the assay on SF-295, 26.3 µM; in assay [2], 13.9 µM; in the assay on HL-60, 22.1 µM. Further, in the assay with Leishmania major, the LC50 came out at 19.8 µM.

In the case of `COc1cccc2c1C(=O)c1c(O)c3c(c(O)c1C2=O)C[C@@](O)(C(=O)CO)C[C@@H]3O[C@H]1C[C@H](N)[C@H](O)[C@H](C)O1` [DOXORUBICIN], the IC50 in the assay on MDA-MB-435 was found to be 1.51 µM; in assay [1], 0.7 µM; with SF-295, 0.7 µM; in the assay with PC-3 it was 0.41 µM.

Regarding `CC1=CC2=C(Cc3c(O)c(C)c4c(c3O)C(=O)OC(C)C4)C(=O)[C@](C)(O)[C@@H](O)C2=CO1` (stereo partly drawn), the IC50 was more than 58 µM in the assay on MDA-MB-435; more than 58 µM in assay [1]; more than 58 µM in the assay with SF-295; 7.1 µM with PC-3; more than 58 µM in assay [2]; more than 58 µM in the assay on HL-60. For the same compound, the LC50 in the assay on Leishmania major is 21.7 µM.

For `CC1=CC2=C(C=O)C(=O)[C@](C)(O)[C@@H](O)C2=CO1`, the IC50 in the assay on MDA-MB-435 is 34.3 µM; with Leishmania donovani, 80.5 µM; in assay [1], more than 113 µM; in the assay on SF-295 it was 28 µM; in assay [2], 12.9 µM; with HL-60, 38.8 µM. For the same compound, in the assay on Leishmania major, the LC50 was found to be 20.5 µM.

With `C[C@@H]1[C@H](O)[C@@H](C)/C=C/C=C/C=C/C=C/C=C/C=C/C=C/[C@H](O[C@@H]2O[C@H](C)[C@@H](O)[C@H](N)[C@@H]2O)C[C@@H]2O[C@](O)(C[C@@H](O)C[C@@H](O)[C@H](O)CC[C@@H](O)C[C@@H](O)CC(=O)O[C@H]1C)C[C@H](O)[C@H]2C(=O)O` [AMPHOTERICIN B], the half-inhibitory concentration (IC50) in the assay with Leishmania donovani amounted to 0.14 µM.

`CC(=O)O[C@H]1C2=COC(C)=CC2=C(CC2=C3C=C(C)OC=C3[C@H](OC(C)=O)[C@@](C)(OC(C)=O)C2=O)C(=O)[C@]1(C)OC(C)=O`: the IC50 with MDA-MB-435 was more than 42 µM; in assay [1], more than 42 µM; with SF-295, more than 42 µM; with PC-3, 33.3 µM; in assay [2], more than 42 µM; with HL-60, more than 42 µM.

Take `COc1cc2oc(C)cc(=O)c2c(O)c1C`: the IC50 is more than 113 µM in the assay with MDA-MB-435; more than 181 µM in the assay on Leishmania donovani; more than 113 µM in assay [1]; more than 113 µM with SF-295; more than 113 µM in the assay with PC-3; more than 113 µM in assay [2]. Also, in the assay on HL-60, the IC50 was more than 113 µM. Moreover, the LC50 in the assay with Leishmania major was determined as 39.9 µM.

Turning to `COc1cc2oc(C)cc(=O)c2c(O)c1OC` [STELLATIN], the IC50 in the assay with MDA-MB-435 was more than 105 µM; in the assay with Leishmania donovani, more than 169 µM; in assay [1], more than 105 µM; in the assay with SF-295 it was more than 105 µM; in the assay with PC-3 it was 20.5 µM; in assay [2] it was more than 105 µM. The compound further had an IC50 with HL-60 of more than 105 µM. The LC50 in the assay with Leishmania major worked out at 34.5 µM.

Turning to `COc1cc2oc(CO)cc(=O)c2c(O)c1C`, the IC50 (with MDA-MB-435; in assay [1]; with SF-295; in the assay on PC-3; in assay [2]; with HL-60) was more than 105 µM throughout.

Consider `CC1=CC2=C(CC3=C4C=C(C)OC=C4[C@H](O)[C@@](C)(O)C3=O)C(=O)[C@](C)(O)[C@@H](O)C2=CO1`, for which the IC50 is more than 58 µM in the assay on MDA-MB-435; more than 93.4 µM with Leishmania donovani; more than 58 µM in assay [1]; more than 58 µM in the assay with SF-295; 10 µM in the assay with PC-3; more than 58 µM in assay [2]. The compound also registered an IC50 with HL-60 of more than 58 µM. Besides, the LC50 with Leishmania major worked out at 28.5 µM.

Take `CN[C@@H]1[C@@H](O)[C@@H](O[C@@H]2[C@@H](O)[C@H](O[C@H]3O[C@H]([C@@H](C)O)[C@@H](O)[C@H](O)[C@H]3N)[C@@H](N)C[C@H]2N)OC[C@]1(C)O` [GENETICIN]: the LC50 in the assay on Leishmania major was determined as 3.43 µM.
